The entries come from a sample that favours hits as a whole.
Lmaj promast = Leishmania major promastigote growth inhibition, primary screen. 200,000 tested, 9% active. Leishmania major promastigotes, resazurin fluorescence viability. inhibition, % at 10 µM; in the data active means inhibition above about 50%;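 further: promastigotes grown with compound for 44 hours at 28 °C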
XBP1 UPR activ = activators of adaptive XBP1 UPR arm, primary screen, cell-based, CHO-XBP1 luciferase reporter, luminescence, uHTS | IRE1-XBP1 UPR activation; percent of tunicamycin response, DMSO as zero | activation, % at 20 µM | 330,000 tested, 0.33% active;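 active means versus positive control, 20 µM dose yields 30% or more activation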;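 further: 100% = tunicamycin at 10 µg/mL and 0% = DMSO only wells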
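incubation = overnight seeding at 37 °C, 6 h compound treatment at 37 °C | assay system = CHO-XBP1 cells stably carrying IRE1-XBP1-driven luciferase reporter | input = 1000 cells per well | detection = luciferase luminescence | dosing = single point, 20 µM final compound, 1% DMSO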
T cruzi repl = inhibitors of intracellular T. cruzi growth, primary screen, luminescence, NIH3T3 host cells; T. cruzi beta-gal in NIH3T3, 90 h; inhibition, % (concentration not given with the values); 300,000 tested, 1.4% active;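 active means mean inhibition across valid replicates above about 55%, limit read from the data; inconclusive means mean below that limit but half or more replicates reach it; inactive means mean below it, under half of replicates reach it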;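 further: signal also drops with host cell toxicity which is not excluded here; 0% = plate median of DMSO wells and 100% = zero luminescence signal; higher percent means less beta-gal luminescence so fewer parasites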
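Assay system: NIH/3T3 host cells with β-galactosidase reporter T. cruzi; input: 5,000 host fibroblasts per well; compound: single 50 nL compound addition per well in DMSO; timing: ≥90 h infection period, 3 h prior cell attachment; measured by: GalScreen β-gal luminescence, detergent lysis, 60 min; evaluation: percent inhibition of parasite-derived β-gal signal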
CHOP UPR activ = activators of apoptotic CHOP UPR arm, primary screen, cell-based, CHO-CHOP luciferase reporter, luminescence, uHTS. UPR activation; percent of tunicamycin response over DMSO baseline. activation, % at 10 µM. 330,000 tested, 0.34% active;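 active means at 10 µM dose, activation of 40% or more, normalized to positive control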;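 further: 100% = tunicamycin at 10 µg/mL and 0% = DMSO alone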
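System: CHO-CHOP luciferase reporter cell line; amount: 500 cells/well; buffer or medium: F12 medium containing 10% fetal bovine serum; incubation: 6 h compound exposure at 37 °C after overnight seeding; measured by: luciferase luminescence after 10 min with Steady-Glo reagent; evaluation: % reporter activation, DMSO baseline versus tunicamycin full activation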
CHOP inhibitor = inhibitors of CHOP promoter induction, primary screen, cell-based, unfolded protein response, luciferase reporter; inhibition, % at 10 µM; AID 2732, 2010; CHO-K1 CHOP-promoter luciferase, tunicamycin-induced, 15-18 h; 220,000 tested, 3.8% active;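 active means compounds that reduced the stress-induced luciferase reporter signal by more than about 70% of percent inhibition, limit read from the data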;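 further: 0% = tunicamycin plus vehicle and 100% = wells without tunicamycin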
Dynein cargo inh = inhibitors of GR-EGFP nuclear translocation, primary screen, dynein cargo transport inhibitor project, imaging, high-content, 3617.4 mouse cells; test concentration mostly 20 µM; stimulated with dexamethasone, 1 µM; active compounds read low; 220,000 tested, 0.47% active; z-score, hits read low;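 active means plate z-score of nuclear minus cytoplasmic receptor signal below a set negative limit, without overly bright fluorescence or cell loss, cut at about -3.5 in these data, passing the limit was not always enough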;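 further: z-score of nuclear minus cytoplasmic ring GR-EGFP intensity difference per well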
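medium = tetracycline-free induction medium containing charcoal-stripped FBS | probe or stimulus = dexamethasone, 1.0 µM final | timing = 48 h induction, then 1 h compound, then 30 min agonist, 37 °C | detection = automated 10x imaging of fixed Hoechst-stained cells | read-out basis = nuclear versus cytoplasmic GR-EGFP signal, averaged per well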
Active calls of the source: *; ? = inconclusive; / = no result shown.

SMILES	Lmaj promast	XBP1 UPR activ	T cruzi repl	CHOP UPR activ	CHOP inhibitor	Dynein cargo inh
Cn1nccc1C(=O)N1CCCC(N2CCN(Cc3ccc4c(c3)OCO4)CC2)C1 (stereo not drawn)	/	-2	7	-2	/	/
Cn1cnc(S(=O)(=O)Nc2ccc(Cl)c(C(F)(F)F)c2)c1	/	-1	-14	0	/	/
Clc1cccc(-c2nc(NCc3cccnc3)c3ccccc3n2)c1	86*	1	28	0	28	-0.36
COC(=O)CCC[C@H]1CC2(C[C@H](CCCO[Si](C)(C)C(C)(C)C)N1C(=O)OC(C)(C)C)OCCO2	/	-2	/	-1	/	/
Cc1c(Cc2ccccc2)c(NCCN(C)C)n2c(nc3ccccc32)c1C#N	/	-6	56*	-1	0	-0.9
Nc1ncnc2c1ncn2[C@@H]1O[C@H](CNC(=O)[C@H](N)Cc2cscn2)[C@@H](O)[C@H]1O	/	2	/	0	/	/
Cc1ccc(Nc2nc(CSc3nnc(-c4ccc(F)cc4)n3C)cs2)cc1	81*	-1	-1	3	-2	-0.53
COc1cc(/C(O)=C(\C#N)c2nc3ccccc3[nH]2)cc(OC)c1OC	/	6	0	2	/	/
COc1cccc(CN(CC2CCCO2)S(=O)(=O)c2ccc(-n3cnnn3)c(OC)c2)c1 (stereo not drawn)	5	-2	5	0	17	-0.78
O=c1c2cc(NC(=S)NCCCN3CCC(Cc4ccccc4)CC3)ccc2nc2n1CCCCC2	99*	0	57*	0	47	-0.78
COc1cc(CNCCNC(=O)c2nonc2N)ccc1OCc1ccc(Cl)cc1	98*	4	17	3	42	-0.14
O=C(C(=O)N1CCN(Cc2ccc3c(c2)OCO3)CC1)c1c[nH]c2ccccc12	/	-6	0	0	/	/
O=C(Nc1ncc2c(n1)CC(c1ccco1)CC2=O)c1ccccc1 (stereo not drawn)	1	-2	-12	2	-19	0.39
COc1c(C)cccc1C(=O)Nc1ccc(CN2CCOCC2)cc1	98*	3	21	4	-2	-0.5
CC(C)(C)c1ccc(S(=O)(=O)N2CCN(Cc3cc4c(cc3O)OCO4)CC2)cc1	/	1	/	2	/	/
COc1ccccc1N=Nc1ccc(O)c2ncccc12	/	3	46	33	/	/
Cc1nn(C(=O)CNS(=O)(=O)c2ccccc2)c(C)c1Sc1ccc(Cl)cc1	51*	1	1	-1	82*	-0.6
COC(=O)Nc1sc2c(c1C(=O)NCc1ccco1)CCCC2	16	1	4	-1	29	0.45
O=C(Nc1ccc([N+](=O)[O-])cc1)c1cn(-c2ccccc2)nc1-c1cc2ccccc2o1	56*	9	0	10	0	-0.97
COc1cc2c(=O)n(Cc3ccccc3)c(=O)n(CC(=O)NCc3ccco3)c2cc1OC	3	/	7	/	71*	-0.1
CCN(Cc1ccncc1)C(=O)c1cc(COc2c(F)cccc2F)on1	/	-5	-1	-1	/	/
CCCN1CCN(S(=O)(=O)c2ccc(-c3cc(C)no3)s2)CC1	/	-5	-9	0	/	/
O=C(CN(Cc1ccc(Cl)cc1)C(=O)CNS(=O)(=O)c1ccccc1)NCC1CCCO1 (stereo not drawn)	/	-2	-4	2	/	/
Cc1cc(-c2ccccc2)n[nH]1	-4	-5	-1	-3	7	-0.35
CCc1nn(CCCC(=O)N2CCN(c3cccc(C)c3C)CC2)c(=O)c2cc3occc3n12	/	-9	5	12	/	/
SMILES	Lmaj promast	XBP1 UPR activ	T cruzi repl	CHOP UPR activ	CHOP inhibitor	Dynein cargo inh
C/C(=N/NS(=O)(=O)c1ccc(Cl)cc1)c1cccc(NC(=O)c2ccc(Cl)cc2Cl)c1	97*	-3	/	2	22	0.44
CCN(CC(=O)NCc1ccc(F)cc1)C(=O)/C=C/c1ccc(S(=O)(=O)N(CC)CC)cc1	/	0	8	-1	/	/
O=C(Nc1cccc(N2CCCC2)c1)c1cccs1	86*	2	57*	0	-14	0.28
CC1CCN(Cc2c(C(=O)N/N=C/c3cc(Cl)ccc3O)nnn2-c2nonc2N)CC1	/	3	61*	-3	/	/
COc1ccc(-c2ccnc3nc(N4CCN(c5ccccc5)CC4)nn23)cc1	2	4	26	2	72*	0.27
CCCCOc1ccc(C(=O)N/N=C/c2ccc(OCCN3CCCCC3)c(OC)c2)cc1	100*	-1	34	3	30	1
O=C(NC(=S)NCCc1ccccc1)C1CCCCC1	88*	-3	13	1	29	1.6
Cc1cc(/C=N\NC(=O)CC(=O)NC2CCCCC2)c(C)n1-c1cccc(Cl)c1Cl	95*	-2	4	0	63	0.64
COc1ccc(C(=O)NCc2cccnc2)cc1OC	3	-2	6	1	-5	2.3
O=[N+]([O-])c1ccc(/C=N/Nc2nc(N3CCCCC3)nc(N3CCCCC3)n2)cc1	54*	-6	9	1	62	-0.32
O=C(Nc1nc2ccc(F)cc2s1)C1CCN(S(=O)(=O)c2cc([N+](=O)[O-])ccc2Cl)CC1	99*	-2	49	10	90*	0.3
Cc1nn(-c2ccccc2)c(C)c1/C=N/Nc1nc2ccccc2[nH]1	100*	14	66*	0	-10	1.3
c1ccc(-c2nc(N3CCOCC3)c3ccccc3n2)nc1	99*	4	-31	-3	21	-1.1
O=C(CSc1nc2ccc(Cl)cc2o1)NCc1ccc2c(c1)OCO2	0	-1	2	-1	26	0.43
Cc1ccc(C2(C)NC(=O)N(CC(=O)Nc3c(C)n(C)n(-c4ccccc4)c3=O)C2=O)cc1 (stereo not drawn)	-8	0	10	2	-2	-0.12
CC(=O)Oc1cccc(Nc2ncnc3ccccc23)c1	/	3	-7	0	/	/
CC1(C)NC(=O)N(CC(=O)N2CCN(S(=O)(=O)c3ccccc3C(F)(F)F)CC2)C1=O	/	-2	/	0	/	/

Compound activity (PubChem)
